Activity calls are given as the source filed them. The calls are words filed in the database; no cut-off is given here.
Assays:
[1] = target: Mitogen-activated protein kinase 14 (Mus musculus) (UniProt P47811); test: Inhibition of LPS-stimulated p38 alpha phosphorylation in mouse BV-2 cells at 10 uM measured after 30 mins by Western blot analysis; format: cell-based
How it was run: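 Bv.2 cells exposed with or without LPS for 15–90 min. Protein extracts run on SDS-PAGE, blotted to PVDF, probed with anti-phospho-p38α MAPK and anti-total p38α MAPK (1:1000), ECL detection. Quantified by densitometry, mean ± SEM, n = 3.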

BV-2 [2] = test: Cytotoxicity against mouse BV-2 cells at 10 uM measured after 24 hr by crystal violet staining based analysis; format: toxicity, cell-based; conditions: bv-2, 24 h
How it was run: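 Bv.2 cells grown to 70% confluence, exposed 24 h in serum-free medium to 0.1, 1.0, 10 and 25 μM. Fixed with 1% glutaraldehyde, stained with 0.1% crystal violet, dye released in 10% acetic acid, absorbance 590 nm. Mean ± SEM, n ≥ 3 independent experiments.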

HeLa [3] = test: Induction of morphological changes in human HeLa cells assessed as increase in cell shrinkage at 20 uM measured after 12 hrs by imaging based analysis
SW1573 [4] = test: Growth inhibition of human SW1573 cells measured after 48 hrs by SRB colorimetric assay; format: functional
How it was run: (§1)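 NCI-based protocol with sulforhodamine B read-out. Seeded 2500 (A549, HBL-100, HeLa, SW1573), 5000 (T-47D, WiDr, SW1573/P-gp) or 7000 (BJ-hTERT) cells/well. Exposed 48 h to serial decimal dilutions, 0.001–100 μM, from 40 mM DMSO stock. GI50 by NCI formulas; mean of three or more experiments ± SD.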

BV-2 [5] = test: Antiinflammatory activity in mouse BV-2 cells assessed as restoration of […] expression level at 10 uM incubated for 24 hrs with LPS stimulation by qRT-PCR analysis; format: functional, cell-based
How it was run: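 Bv.2 microglia stimulated with LPS 200 ng/mL with or without compound at 10 μM for 24 h. Arg1 mRNA measured by qRT-PCR, Actinb as housekeeping gene, 2^-ΔΔCT method, fold change relative to basal. n ≥ 4 independent experiments in triplicate.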

HBL-100 = test: Growth inhibition of human HBL-100 cells measured after 48 hrs by SRB colorimetric assay; format: functional; how it was run: as §1
[6] = Resistance factor, ratio of GI50 for growth inhibition of human SW1573 cells overexpressing P-glycoprotein measured after 48 hrs in presence of verapamil to GI50 for growth inhibition of human SW1573 cells measured after 48 hrs in presence of verapamil; format: functional
How it was run: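 SW1573 parental and P-gp-overexpressing cells given 48 h exposure to serial dilutions (0.001–100 μM) in medium containing verapamil at a final 10 μM as P-gp transport inhibitor. SRB read-out, GI50 by NCI formulas. Resistance factor taken as GI50 in SW1573/P-gp divided by GI50 in SW1573.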

[7] = Resistance factor, ratio of GI50 for growth inhibition of human SW1573 cells overexpressing P-glycoprotein measured after 48 hrs in absence of verapamil to GI50 for growth inhibition of human SW1573 cells measured after 48 hrs in absence of verapamil; format: functional
How it was run: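 Resistance factor: GI50 in P-gp-overexpressing SW1573 divided by GI50 in parental SW1573, each from 48 h SRB growth-inhibition assay without verapamil. Values are means of three or more independent experiments.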

BV-2 [8] = test: Antiinflammatory activity in mouse BV-2 cells assessed as reduction of LPS induced nitrites at 10 uM preincubated for 3 hrs followed by LPS stimulation and measured after 24 hrs by Griess method; format: functional, cell-based; conditions: time 27.0 hrs
How it was run: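 Bv.2 microglia at 70% confluence, pre-treated 3 h at 10 μM in serum-free medium, then LPS 200 ng/mL for 24 h. Nitrite in the medium measured by Griess (1% sulphanilamide, 0.1% NEDA in acid), absorbance 548 nm, expressed as fold change over basal. n ≥ 4 independent experiments in triplicate, mean ± SEM.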

HeLa [9] = test: Inhibition of colony formation in human HeLa cells assessed as reduction in number of colonies at GI50 concentration measured after 7 days by crystal violet staining based analysis; format: functional, cell-based; conditions: time 7.0 day
How it was run: (§2)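 HeLa and SW1573 seeded at 400 cells/well, dosed next day at GI50/3 and GI50 for the given line. Exposed seven days, fixed in methanol, stained with 0.5% w/v crystal violet. Colonies counted by automatic image segmentation.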

HeLa [10] = test: Induction of apoptosis in human HeLa cells assessed as membrane blebbing at 20 uM measured upto 15 hrs by microscopy based analysis; format: functional, cell-based
How it was run: (§3)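 HeLa and SW1573 seeded at 100,000 cells/dish. After 24 h, medium switched to phenol-red-free RPMI 1640 and 20 μM added. Label-free holotomographic 3D live imaging of a 236 × 236 μm field, 10–20 cells initially, every 3 min for 15 h. Average dry mass density measured per cell at each cycle; morphology scored against untreated cells.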

SW1573 [11] = test: Induction of morphological changes in human SW1573 cells assessed as increase in average dry mass density at 20 uM measured after 15 hrs by imaging based analysis; format: functional, cell-based; how it was run: as §3
SW1573 [12] = test: Inhibition of colony formation in human SW1573 cells assessed as reduction in number of colonies at GI50 concentration measured after 7 days by crystal violet staining based analysis; format: functional, cell-based; conditions: time 7.0 day; how it was run: as §2
hTERT-BJ = test: Growth inhibition of human hTERT-BJ cells measured after 48 hrs by SRB colorimetric assay; format: functional
How it was run: as §1, with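 “read-out. Cells grown in RPMI 1640 with 5% FBS and 1 mM glutamine at 37 °C, 5% CO₂.” for “read-out.”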

Chain of Mitogen-activated protein kinase 14 (Mus musculus) (P47811 whole entry): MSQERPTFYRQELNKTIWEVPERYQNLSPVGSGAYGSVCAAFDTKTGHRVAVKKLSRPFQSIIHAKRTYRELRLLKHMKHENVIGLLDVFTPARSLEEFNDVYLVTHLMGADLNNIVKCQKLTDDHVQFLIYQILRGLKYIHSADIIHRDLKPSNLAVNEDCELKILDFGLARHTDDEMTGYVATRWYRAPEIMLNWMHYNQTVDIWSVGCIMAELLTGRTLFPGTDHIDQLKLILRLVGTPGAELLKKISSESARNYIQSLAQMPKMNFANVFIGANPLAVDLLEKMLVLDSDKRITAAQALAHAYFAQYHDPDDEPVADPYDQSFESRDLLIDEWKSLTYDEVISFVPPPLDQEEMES

- inhibition [1]: inactive
- GI50 (SW1573 [4]): 9.1 µM
SMILES: CCCCCCCCCCCCS(=O)(=O)[C@@H]1[C@H](F)[C@@H](O)[C@H](O)[C@H]2COC(=O)N21
- Activity (BV-2 [2]): Non-Toxic
- Activity (HeLa [3]): Active
- Activity (BV-2 [5]): Active
- GI50 (HBL-100): 19 µM
- RatioGI50 [6]: 0.7
- RatioGI50 [7]: 1.6
- Activity (BV-2 [8]): Active
- inhibition (HeLa [9]): Active
- Activity (HeLa [10]): Active
- Activity (SW1573 [11]): Active
- inhibition (SW1573 [12]): Active
- GI50 (hTERT-BJ): 32 µM

— ChEMBL document CHEMBL5321236, “Fluoro-labelled sp2-iminoglycolipids with immunomodulatory properties” (Eur J Med Chem, 2023)
